Data set [1] deals with T1, Autotaxin (Mus musculus, UniProt Q9R1E6). Briefly: Inhibition of mouse ATX-beta using LPC 16:0 as substrate by Amplex Red PLD assay.
Data set [2] has as its target T1, Autotaxin. Nature of the data set: Inhibition of mouse ATX-beta using LPC 18:0 as substrate by Amplex Red PLD assay.
The target in data set [3] is T1, Autotaxin. Briefly: Inhibition of recombinant mouse ATX expressed in HEK293 cells using FS3 as substrate preincubated for 15 mins followed by substrate addition measured after 30 mins.
Data set [4] has as its target T1, Autotaxin. Nature of the data set: Inhibition of recombinant mouse ATX expressed in HEK293 cells using LPC 17:0 as substrate after 30 mins by LC-MS/MS method.
The species entered for data set [5] is Rattus norvegicus. Nature of the data set: animal or person. The note with it: Lewis, po, 4 h, read-out: INH.
For data set [6], the system named is Mus musculus. Briefly: Antifibrotic activity in BLM-induced C57BL/6 mouse pulmonary fibrosis model assessed as improvement in lung architecture at 30 mg/kg, ip qd administered 15 days starting 1 day prior to BLM installation by hematoxylin/eosin staining-based microscopic method. The format is functional, organism-based. An outline of the steps:
(§1)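 Bleomycin model: mice 8–10 weeks, 0.01 U orotracheal bleomycin on day 0, 30 mg/kg ip daily from day −1 to 14 (PBS/5% Tween 80 vehicle), killed day 15. Lungs were fixed in 10% neutral buffered formalin, paraffin-embedded, cut at 4 μm and H&E-stained. Sections were examined by light microscopy at ×100–×300.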

Data set [7] has as its system Mus musculus. Briefly: Antifibrotic activity in BLM-induced C57BL/6 mouse pulmonary fibrosis model assessed as decrease in contiguous fibrotic walls at 30 mg/kg, ip qd administered 15 days starting 1 day prior to BLM installation by hematoxylin/eosin staining-based microscopic method. It counts as functional, organism-based. An outline of the steps: as §1
Data set [8] has as its system Mus musculus. Briefly: Antifibrotic activity in BLM-induced C57BL/6 mouse pulmonary fibrosis model assessed as decrease in fibrotic lesions at 30 mg/kg, ip qd administered 15 days starting 1 day prior to BLM installation by hematoxylin/eosin staining-based microscopic method. It counts as functional, organism-based. An outline of the steps:
as §1

Data set [9] concerns Mus musculus. Briefly: Antifibrotic activity in BLM-induced C57BL/6 mouse pulmonary fibrosis model assessed as decrease in inflammatory cell influx in bronchoalveolar lavage fluid at 30 mg/kg, ip qd administered 15 days starting 1 day prior to BLM installation by trypan blue assay relative to control. It counts as functional. Also noted: scale not given: the % may be the effect or the level left. An outline of the steps:
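Mice (C57BL/6, 8–10 weeks) had orotracheal bleomycin 0.01 U on day 0 and ip dosing at 30 mg/kg daily from day −1 to 14, n = 10. On day 15, lungs were lavaged 3 × 1 mL 0.9% NaCl. BALF was spun at 1200 rpm for 10 min, and pellet cells were counted with 0.4% trypan blue (×10^5 cells/mL). Means ± SE.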

The subject of data set [10] is Mus musculus. Nature of the data set: Antifibrotic activity in BLM-induced C57BL/6 mouse pulmonary fibrosis model assessed as decrease in total protein concentration in bronchoalveolar lavage fluid at 30 mg/kg, ip qd administered 15 days starting 1 day prior to BLM installation by Bradford protein assay relative to control. The format is functional, organism-based. An outline of the steps:
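BALF total protein was measured after orotracheal bleomycin (0.01 U, day 0) and 30 mg/kg ip daily dosing from day −1 to 14. Lavage was done on day 15 with 3 × 1 mL saline, and the supernatant was stored at −80 °C. OD readings were converted to mg/mL using a BSA standard curve (0–2 mg/mL). Means ± SE, paired t test.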

Data set [11] has as its system Mus musculus. Briefly: Antifibrotic activity in BLM-induced C57BL/6 mouse pulmonary fibrosis model assessed as decrease in soluble collagen concentration in bronchoalveolar lavage fluid at 30 mg/kg, ip qd administered 15 days starting 1 day prior to BLM installation by Sirius Red assay. It counts as functional, organism-based. An outline of the steps: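 Day-15 BALF from bleomycin-challenged mice given ip drug at 30 mg/kg daily from day −1 to 14. BALF (100 μL) was diluted in 1 mL 0.5 M acetic acid, mixed with an equal volume of Sirius Red (120 μg/mL in 0.5 M acetic acid) and held 30 min at room temperature. After centrifugation, supernatant A540 was read against a rat-tail collagen I standard (0–500 μg/mL).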

Data set [12] deals with Mus musculus. Nature of the data set: Antifibrotic activity in BLM-induced C57BL/6 mouse pulmonary fibrosis model assessed as decrease in ATX activity in bronchoalveolar lavage fluid at 30 mg/kg, ip qd administered 15 days starting 1 day prior to BLM installation by TOOS activity assay. The format is functional, organism-based. An outline of the steps: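 Male and female C57BL/6 mice (8–10 weeks) got 0.01 U bleomycin in 50 μL saline orotracheally on day 0. Dosing was 30 mg/kg ip once daily from day −1 to 14 in PBS/5% Tween 80 (n = 10). Lungs were lavaged three times with 1 mL saline on day 15. BALF lysoPLD activity was measured by TOOS assay (nmol/min/mL). Means ± SE.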

The nature of data set [13]: Plasma concentration in BLM-induced C57BL/6 mouse pulmonary fibrosis model at 30 mg/kg, ip qd administered 15 days starting 1 day prior to BLM installation measured 1 hr post last dose by LC-MS/MS method. The format is ADME, organism-based. An outline of the steps: (§2)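 Bleomycin-challenged C57BL/6 mice received 30 mg/kg ip daily from day −1 to 14. Blood was taken 1, 3 and 6 h after the last dose into EDTA (pH 8, final 50 mM). It was centrifuged at 2000g for 20 min at 4 °C, and plasma was stored at −80 °C. Plasma drug levels were quantified by LC–MS/MS (ng/mL).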

Data set [14] has as its system Plasma. Nature of the data set: Plasma concentration in BLM-induced C57BL/6 mouse pulmonary fibrosis model at 30 mg/kg, ip qd administered 15 days starting 1 day prior to BLM installation measured 3 to 6 hrs post last dose by LC-MS/MS method. The format is ADME, organism-based. As to conditions: in vivo. An outline of the steps: as §2

We go through 18 molecules from ChEMBL document CHEMBL4043308 (J Med Chem, 2018).

Activity calls are given as the source filed them. The calls are words filed in the database; no cut-off is given here.

Take `O=C(CCCCC(=O)Nc1ccc(B(O)O)cc1)Nc1ccccc1`: the IC50 stood at 0.7 µM in [1] and 4 µM in [2].

As to `O=C(Cc1ccc(NC(=O)CCCCc2ccc(-c3ccccc3)cc2)cc1)NO`, the IC50 in data set [1] is more than 5 µM.

For `CCOc1ccc(NC(=O)CCCCC(=O)N[C@@H](CCC(=O)NO)C(=O)OC)cc1`, the half-maximal inhibitory concentration (IC50) in data set [1] was more than 5 µM.

The molecule `CCCCCCCCc1ccc(C(=O)Nc2ccc(CC(=O)NO)cc2)cc1` came in with an IC50 in data set [1] of more than 5 µM.

`COC(=O)[C@H](CCCC(=O)NO)NC(=O)CCCCC(=O)Nc1ccccc1` showed a 50% inhibitory concentration (IC50) in data set [1] of 0.05 µM.

`COC(=O)[C@H](CCCC(=O)NO)NC(=O)CCCCCCc1ccccc1` gave an IC50 in [1] of more than 5 µM.

For `COC(=O)[C@H](CCC(=O)NO)NC(=O)CCCCC(=O)Nc1ccccc1`, half-maximal inhibition in data set [1] (IC50) was put at 0.4 µM.

The molecule `COC(=O)[C@H](CCC(=O)NO)NC(=O)CCCCC(=O)Nc1ccc(OC)cc1` displayed a half-inhibitory concentration (IC50) in [1] of 4.5 µM.

In the case of `O=C(Cc1ccc(NC(=O)CCCCC(=O)Nc2ccccc2)cc1)NO`, half-maximal inhibition in data set [2] (IC50) was put at 0.2 µM.

On to `CCCCCCCCCC(=O)Nc1ccc(CC(=O)NO)cc1`, for which the IC50 in [1] is more than 5 µM.

`O=C(O)Cc1ccc(NC(=O)CCCCC(=O)Nc2ccccc2)cc1` yielded a 50% inhibitory concentration (IC50) in [1] of more than 5 µM.

On to `O=C(CCCCC(=O)Nc1ccc(CC(=O)C(F)(F)C(F)(F)F)cc1)Nc1ccccc1`, for which the half-inhibitory concentration (IC50) in data set [1] worked out at 3 µM; in [2], 0.5 µM.

In data set [1], `COC(=O)[C@H](CCC(=O)NO)NC(=O)CCCCC(=O)Nc1ccc(F)cc1` showed a concentration for half-maximal inhibition (IC50) of more than 5 µM.

As for `COC(=O)[C@H](CCC(=O)NO)NC(=O)CCCCNC(=O)c1ccccc1`, in data set [1], the half-inhibitory concentration (IC50) was more than 5 µM.

On to `O=C(CCN1CCN(C(=O)OCc2cc(Cl)cc(Cl)c2)CC1)c1ccc2[nH]c(=O)oc2c1`, for which the 50% inhibitory concentration (IC50) was found to be 0.0028 µM in [3] and 0.0017 µM in data set [4]. For the same molecule, in [5], the inhibition in vivo at 30 mg/kg was more than 95%.

Turning to `O=C(Cc1ccc(NC(=O)CCCCNC(=O)c2ccc(F)cc2)cc1)NO`, the IC50 in data set [1] was more than 5 µM.

In [1], `O=C(CC[C@H](NC(=O)CCCCC(=O)Nc1ccccc1)C(=O)NO)NO` gave an IC50 of more than 5 µM.

Regarding `CCCC[C@@H](CCCC(=O)NO)NC(=O)CCCCC(=O)Nc1ccccc1`, the result in data set [6], in data set [7], in [8], in data set [10], in data set [11] and in data set [12] was Active. Moreover, in [9], the Activity is on record as 50%. Moreover, the concentration at 1 h in data set [13] amounted to 70 ng/mL. In data set [14], this molecule returned a Cp of 35 ng/mL.
